Columns and labels:
Melanocortin receptor 4 [1] = target: T1, Melanocortin receptor 4 (Homo sapiens, UniProt P32245); experiment: Agonist activity at human MC4 receptor expressed in HEK293 cells; assay type: functional, cell-based
Outline: (§1)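 HEK293 cells stably transfected with the receptor subtype and a CRE-luciferase reporter; cells assayed in 96-well format for luciferase activity. Response expressed as percent of maximal activity (Emax) of NDP-MSH (MT-I) reference agonist.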

[2] = target: T2, Melanocyte-stimulating hormone receptor (Homo sapiens, UniProt Q01726); experiment: Displacement of europium labeled NDP-alpha-MSH from human MC1 receptor expressed in HEK293 cells; assay type: cell-based
T2 sequence (Q01726 whole entry): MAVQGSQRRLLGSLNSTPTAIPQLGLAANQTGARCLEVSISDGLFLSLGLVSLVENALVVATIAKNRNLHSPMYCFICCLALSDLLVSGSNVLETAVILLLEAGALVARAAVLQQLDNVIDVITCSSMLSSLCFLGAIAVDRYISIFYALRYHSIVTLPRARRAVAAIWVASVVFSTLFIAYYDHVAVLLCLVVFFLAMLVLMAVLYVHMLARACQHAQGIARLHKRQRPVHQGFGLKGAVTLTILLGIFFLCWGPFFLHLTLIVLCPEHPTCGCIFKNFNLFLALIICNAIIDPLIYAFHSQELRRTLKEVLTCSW
Outline: (§2)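 HEK293 cells stably transfected with each human receptor subtype; competing unlabeled ligands displace a constant concentration of europium-labeled NDP-α-MSH, read by time-resolved fluorometry; IC50 and Ki calculated.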

Melanocortin receptor 3 [3] = target: T3, Melanocortin receptor 3 (Homo sapiens, UniProt P41968); experiment: Displacement of europium labeled NDP-alpha-MSH from human MC3 receptor expressed in HEK293 cells; assay type: cell-based; outline: as §2
T3 sequence (P41968 whole entry): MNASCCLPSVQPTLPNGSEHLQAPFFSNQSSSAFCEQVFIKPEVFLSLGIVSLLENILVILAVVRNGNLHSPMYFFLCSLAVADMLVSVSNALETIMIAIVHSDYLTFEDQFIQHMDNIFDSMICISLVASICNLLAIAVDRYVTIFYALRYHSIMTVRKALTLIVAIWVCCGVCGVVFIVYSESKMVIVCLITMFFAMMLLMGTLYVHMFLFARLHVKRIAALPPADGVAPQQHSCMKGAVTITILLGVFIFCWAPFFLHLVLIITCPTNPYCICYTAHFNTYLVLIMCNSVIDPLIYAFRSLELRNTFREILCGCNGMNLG

[4] = target: T2, Melanocyte-stimulating hormone receptor; experiment: Agonist activity at human MC1 receptor expressed in HEK293 cells; assay type: functional, cell-based; outline: as §1
Melanocortin receptor 3 [5] = target: T3, Melanocortin receptor 3; experiment: Agonist activity at human MC3 receptor expressed in HEK293 cells; assay type: functional, cell-based; outline: as §1
Melanocortin receptor 4 [6] = target: T1, Melanocortin receptor 4; experiment: Displacement of europium labeled NDP-alpha-MSH from human MC4 receptor expressed in HEK293 cells; assay type: cell-based; outline: as §2

T1 sequence (P32245 whole entry): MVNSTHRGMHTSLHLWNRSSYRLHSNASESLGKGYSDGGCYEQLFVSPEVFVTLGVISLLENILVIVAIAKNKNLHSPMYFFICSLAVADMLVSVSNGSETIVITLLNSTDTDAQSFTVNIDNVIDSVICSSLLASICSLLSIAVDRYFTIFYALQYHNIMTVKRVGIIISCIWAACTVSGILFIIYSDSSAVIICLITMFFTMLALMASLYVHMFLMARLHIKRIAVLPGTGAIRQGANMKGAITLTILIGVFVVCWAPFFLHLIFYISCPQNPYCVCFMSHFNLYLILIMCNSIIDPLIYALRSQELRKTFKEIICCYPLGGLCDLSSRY

Structure (SMILES) | EC50 (Melanocortin receptor 4 [1]) | Ki [2] | Ki (Melanocortin receptor 3 [3]) | EC50 [4] | EC50 (Melanocortin receptor 3 [5]) | Ki (Melanocortin receptor 4 [6])
N=C(N)NCCC[C@H](CC1CCCCC1)NC(=O)[C@H](N)Cc1ccc(F)cc1 | > 50 µM |  | 9.1 µM | > 25 µM | > 15 µM | 6.7 µM
NC(N)=NCCC[C@H](Cc1ccccc1)NC(=O)[C@H](N)Cc1ccc(F)cc1 | > 100 µM | > 25 µM | 3.5 µM |  | > 100 µM | 4.2 µM
NC(N)=NCCC[C@@H](CN1CCCCC1)NC(=O)[C@H](N)Cc1ccc(F)cc1 | > 100 µM | > 100 µM | > 100 µM | > 50 µM | > 100 µM | > 100 µM

Continued, values first:

EC50 (Melanocortin receptor 4 [1]) | Ki [2] | Ki (Melanocortin receptor 3 [3]) | EC50 [4] | EC50 (Melanocortin receptor 3 [5]) | Ki (Melanocortin receptor 4 [6]) | Structure (SMILES)
> 50 µM | > 100 µM | > 100 µM | > 50 µM | > 25 µM | > 25 µM | N=C(N)NCCC[C@H](NC(=O)[C@H](N)Cc1ccc(F)cc1)C(=O)N1CCCCC1
0.016 µM | > 10 µM | 2.3 µM | 2 µM | 0.23 µM | 0.023 µM | N[C@H](Cc1ccc(Cl)cc1)C(=O)N1CCC(Cn2cncn2)(C2CCCCC2)CC1
> 25 µM | > 25 µM | 4.5 µM | > 25 µM | > 50 µM | > 50 µM | N[C@H](Cc1ccc(F)cc1)C(=O)NCCC(Cn1cncn1)C1CCCCC1 (some centres undefined)

Reference: ChEMBL document CHEMBL1142292, “Synthesis and biological activity of novel peptide mimetics as melanocortin receptor agonists” (Bioorg Med Chem Lett, 2008)
